An excerpt weighted towards active compounds, which were near 4.3% of everything screened.
STAT3 act: STAT3 signaling activation; U3A cells, IL-6 STAT3-luciferase reporter, luminescence; 100% = signal with IL-6 EC80 alone; activation (% of control), % at 5.6 µM; 190,000 compounds, 0.91% hits;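 active = activation above the screen-wide mean of compound activation plus 3 SD, cut at about 130% in these data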
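Material: STAT1-lacking human U3A cells, STAT3 luciferase reporter | Benchmarks: IL-6-only wells as 100% reference | Probe or stimulus: IL-6 (33 ng/mL) | Timing: Compound 1 h, then IL-6 6 h at 37 °C | Detection: Luminescence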
STAT1 act: STAT1 signaling activation; activation (% of control), % at 5.5 µM; NIH 3T3 STAT1-luciferase reporter, IFN-gamma, luminescence; 100% = IFN-gamma alone, no compound; AID 932; 200,000 compounds, 2.6% hits;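 active = activation above the screen-wide mean activation plus 3 SD, cut at about 130% in these data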
STAT1 blocker: inhibitors of IFN-gamma induced STAT1 signaling; inhibition, % at 5.5 µM; 200,000 compounds, 0.35% hits; AID 920; NIH 3T3 STAT1-luciferase reporter, luminescence;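 active = inhibition above a set limit, the mean inhibition across all tested compounds plus 3 SD, cut at about 34% in these data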
STAT3 blocker: reduces IL-6 driven STAT3 reporter signal; U3A cells, IL-6 STAT3-luciferase reporter, luminescence; host cell line lacks STAT1; inhibition, % at 5.5 µM; 190,000 compounds, 0.89% hits;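 active = inhibition above the mean inhibition across all screened compounds plus 3 SD, cut at about 44% in these data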
STAT1 act conf: STAT1 activation, confirmation assay. shares compounds with STAT1 act. NIH 3T3 STAT1-luciferase reporter, IFN-gamma potentiation, luminescence; 100% = IFN-gamma EC80 alone, no compound. activation (% of control), % at 5.7 µM. 1,200 compounds, 97% hits. AID 1262;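 active = activation above a set limit carried over from the earlier primary STAT1 screen, cut at about 140% in these data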
NFkB act: NF-kappaB activation in STAT1 activator counter-screen; activation (% of control), % at 5.7 µM; HEK293T NF-kB luciferase reporter, TNF-alpha stimulated, luminescence; 100% = TNF-alpha with vehicle only; shares compounds with STAT1 act; 1,200 compounds, 43% hits;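 active = activation above the mean of solvent-only control wells plus 3 SD, set per campaign, cut at about 130% in these data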;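 also: TNF-alpha given at a submaximal dose yielding about 80% of full reporter signal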
STAT3 act 2: human STAT3 activation in STAT1 activator counter-screen | U3A cells STAT3-luciferase reporter, IL-6, luminescence; cells lack STAT1; 100 = IL-6 alone, no compound effect | activation (% of control), % at 5.7 µM | shares compounds with STAT1 act | 1,200 compounds, 46% hits | AID 1316;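 active = activation above the solvent-only control well mean plus 3 SD, set per plate batch, cut at about 110% in these data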;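 also: higher means more STAT3 reporter activation so hits are non-selective activators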
Hits are given with their value; . = inactive; / = no result given.

SMILES	STAT3 act	STAT1 act	STAT1 blocker	STAT3 blocker	STAT1 act conf	NFkB act	STAT3 act 2
CS(=O)(=O)N1CCCC(C(=O)Nc2ccc3c(c2)OCCO3)C1 (stereo unspecified)	.	.	.	.	/	/	/
CCc1nnc(NC(=O)c2sc3nc4c(cc3c2N)CCCCC4)s1	.	155	.	.	187	135	117
N/C(=N\OC(=O)c1ccccc1Cl)c1ccc(Cl)cc1	.	155	.	.	193	.	159
Cc1nc(Cl)c2c(n1)NC1=C(O2)C(=O)CCC1	.	.	.	.	/	/	/
N#Cc1cnn2cc(-c3ncc(C(F)(F)F)cc3Cl)cnc12	.	.	.	.	/	/	/
Cc1oc(-c2ccccc2)nc1CC(=O)O	.	.	.	.	/	/	/
Nc1nonc1-c1noc(COc2ccccc2Cl)n1	.	166	.	.	219	139	116
c1ccc2c(c1)CCN(c1nc3cc4c(cc3s1)OCO4)C2	.	180	.	.	261	136	.
COc1ccc(-c2nnn(Cc3ccccc3F)n2)cc1	.	163	.	.	176	133	114
Cn1cccc1/C=C1\SC(=S)N(NC(=O)c2cccc(Cl)c2)C1=O	.	.	.	.	/	/	/
Cc1cc(C(=O)CN2C(=O)NC3(CCCCC3)C2=O)c(C)n1Cc1ccco1	.	158	.	.	180	137	134
Cc1ccc(O)c(C2=NCCNC(C(F)(F)F)=C2)c1	.	.	.	.	/	/	/
Oc1[nH]c2ccccc2c1N=Nc1nc2ccccc2s1	.	155	.	.	208	136	131
Cc1cc(C)n2cc(COc3ccc4ccccc4c3)nc2n1	.	176	.	.	214	.	117
O=c1/c(=C/c2ccc([N+](=O)[O-])cc2)sc2n1CCCN=2	.	157	.	.	183	135	.
CCN(CC)c1ccc(N=Nc2nn(C)c(C)c2[N+](=O)[O-])cc1	.	178	.	.	222	140	.
c1ccc2sc(Nc3nc4cc5c(cc4s3)OCO5)nc2c1	.	187	.	.	264	149	124
CCCn1nnnc1NC(=O)COc1ccc(CC)cc1	.	.	.	.	/	/	/
Nc1ccc(-c2nc3ccc(-c4nc5ccccc5o4)cc3[nH]2)cc1	.	.	.	.	/	/	/
Cc1cccc2nc(COc3ccc(-c4ccccc4)cc3)cn12	.	163	.	.	168	.	115
c1csc(C2=NNC(=NC3CCCCC3)SC2)c1	.	155	.	.	168	.	.
Clc1c(-c2ccccc2)nnn1-c1ccccc1	.	177	.	.	209	137	.
CC(=O)Nc1ccc2nc(-c3ccccc3)cn2c1	.	155	.	.	198	.	.
OCCC1CN(Cc2ccon2)CCN1Cc1ccc(F)c(F)c1 (stereo unspecified)	.	.	.	.	/	/	/
CCCC(=O)Nc1nc2ccc(C(=O)OCC)cc2s1	.	.	.	.	/	/	/
SMILES	STAT3 act	STAT1 act	STAT1 blocker	STAT3 blocker	STAT1 act conf	NFkB act	STAT3 act 2
Cc1ccc(N=Cc2sc(O)c3ccccc23)cc1	.	202	.	.	323	153	121
Cc1ccc(N/C=C(/C#N)c2ccsc2)cc1C	.	193	.	.	235	156	125
Cc1cc(C(=O)CN2C(=O)NC3(CCCCC3)C2=O)c(C)n1Cc1ccc2c(c1)OCO2	.	.	.	.	/	/	/
OCc1cn(-c2ccccc2)nc1-c1ccco1	.	.	.	.	/	/	/
CN1CCN(c2ccc(NC(=O)CSc3ccccc3)cc2F)CC1	.	158	.	.	183	.	128
S=C(Nc1cccc(Cl)c1Cl)N1CCC2(CC1)OCCO2	.	.	.	.	/	/	/
Clc1cnc(N/N=C/c2ccco2)c(Cl)c1	.	159	.	.	151	.	.
Cc1ccc(NC(=O)c2ccc(OC(=O)COc3ccc(Cl)cc3C)cc2)cc1	.	159	.	.	167	.	119
CCOC(=O)c1cn2c(C)cccc2n1	.	.	.	.	/	/	/
O=C(Nc1ccc2c(c1)OCCO2)c1ccc(Br)s1	.	184	.	.	255	.	.
CC(C)c1ccc(NC(=O)c2snc3ccc(Cl)cc23)cc1	.	158	.	.	194	.	139
COc1ccc([N+](=O)[O-])cc1C(=O)Nc1ccc(OCC(=O)N2CCOCC2)cc1	.	.	.	.	/	/	/
CC(=O)Nc1nc2ccc(-c3nc4ccccc4o3)cc2s1	.	167	.	.	200	135	115
CCn1c(SCc2nc3ccccc3[nH]2)nnc1-c1cccs1	.	.	.	.	/	/	/
CCn1c(O)c(C=Nc2ccccc2)sc1=S	.	176	.	.	206	139	111
COc1ccccc1-c1cc(C(F)(F)F)nc(S(=O)(=O)CCCC(=O)NCc2ccc(F)cc2)n1	.	.	.	.	/	/	/
O=c1c2ccccc2cnn1-c1ccc(Br)cc1	.	152	.	.	214	142	141
Cc1ccc2oc(-c3cccc(NC(=O)Cn4cnc5c(=O)n(C)c(=O)n(C)c54)c3)nc2c1	.	.	.	.	/	/	/
Cc1ccccc1NC(=O)COC(=O)c1c[nH]c(=O)[nH]c1=O	.	.	.	.	/	/	/
CC(=O)Nc1cccc(-c2csc(Nc3ccc(Cl)cn3)n2)c1	.	202	.	.	249	161	.
C(=N\Nc1nc2ccccc2[nH]1)/c1ccncc1	.	.	.	.	/	/	/
COc1ccc(Nc2c([N+](=O)[O-])ccc3c2=NC2(CCCCC2)N=3)cc1	.	.	.	.	/	/	/
O=C(CC(Nc1ccc(F)cc1)C(=O)OCC(=O)c1cccs1)c1ccccc1 (stereo unspecified)	.	.	.	.	/	/	/
Cc1ccc2nc(/C=C/c3cccc(F)c3)ccc2c1	.	194	.	.	259	150	116
O=C(Nc1ccccc1C(F)(F)F)N1CCN(c2ccccn2)CC1	.	.	.	.	/	/	/
SMILES	STAT3 act	STAT1 act	STAT1 blocker	STAT3 blocker	STAT1 act conf	NFkB act	STAT3 act 2
CCOC(=O)C1C(C)=C(Nc2ccc(OC)cc2)C(=O)N1c1ccc(OC)cc1 (stereo unspecified)	.	.	.	.	/	/	/
CC(=O)c1sc(Nc2nc3cc4c(cc3s2)OCO4)nc1C	.	174	.	.	190	142	.
Cc1ccc(S(=O)(=O)N=S(CCO)CCO)cc1	.	.	.	.	/	/	/
Cc1ccc(-n2ncc3c(NCc4ccco4)ncnc32)cc1C	.	154	.	.	181	140	.
CCN(/C=N/c1sc2c(c1C#N)CCCCC2)CC	.	158	.	.	182	135	125
COc1ccc(NC(=O)COC(=O)Cn2nnc3ccccc32)cc1	.	.	.	.	/	/	/

Bioassay records from PubChem BioAssay.
